From ChEMBL document CHEMBL4152211, “Discovery of novel Methylsulfonyl phenyl derivatives as potent human Cyclooxygenase-2 inhibitors with effective anticonvulsant action: Design, synthesis, in-silico, in-vitro and in-vivo evaluation” (Eur J Med Chem, 2018) come the findings set out here.

Molecules are shown by their SMILES. The source made the active and inactive calls. No cut-off for these calls is given here.

Assay [1] deals with T1, Prostaglandin G/H synthase 2 (Homo sapiens) (UniProt P35354).
T1 sequence (whole entry): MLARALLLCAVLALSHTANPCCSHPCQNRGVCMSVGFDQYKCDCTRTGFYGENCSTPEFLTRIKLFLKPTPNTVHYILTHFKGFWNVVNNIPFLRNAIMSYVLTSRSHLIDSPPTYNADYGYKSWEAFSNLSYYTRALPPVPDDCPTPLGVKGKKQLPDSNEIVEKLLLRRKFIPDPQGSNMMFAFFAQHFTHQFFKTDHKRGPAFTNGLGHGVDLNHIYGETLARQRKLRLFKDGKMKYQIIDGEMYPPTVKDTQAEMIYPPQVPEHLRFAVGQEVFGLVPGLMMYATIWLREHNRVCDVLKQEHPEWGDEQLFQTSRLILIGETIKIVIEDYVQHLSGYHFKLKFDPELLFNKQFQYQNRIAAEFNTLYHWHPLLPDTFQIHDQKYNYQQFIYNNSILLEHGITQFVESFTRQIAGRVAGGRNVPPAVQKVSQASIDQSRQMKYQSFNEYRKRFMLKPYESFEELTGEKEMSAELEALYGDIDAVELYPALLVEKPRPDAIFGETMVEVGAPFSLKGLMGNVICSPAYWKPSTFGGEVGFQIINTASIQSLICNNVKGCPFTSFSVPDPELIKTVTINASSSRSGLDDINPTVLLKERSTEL
The assay is described as follows: Inhibition of human recombinant COX2 at 10 uM using arachidonic acid as substrate preincubated for 5 mins followed by substrate addition and measured after 2 mins by ADPH probe-based fluorescence assay relative to control. In outline:
(§1)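 Kit assay in 100 mM Tris-HCl pH 8.0. Enzyme, heme and inhibitor (DMSO stocks) are incubated 5 min at room temperature. ADPH is added, then arachidonic acid starts the reaction. After 2 min, fluorescence is read at ex 535/em 590 nm. Percent inhibition is taken versus the 100% activity well, background wells included. IC50 is derived from percentage inhibition, mean of three independent experiments.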

Assay [2] addresses T2, Prostaglandin G/H synthase 1 (Ovis aries) (UniProt P05979).
T2 sequence (whole entry): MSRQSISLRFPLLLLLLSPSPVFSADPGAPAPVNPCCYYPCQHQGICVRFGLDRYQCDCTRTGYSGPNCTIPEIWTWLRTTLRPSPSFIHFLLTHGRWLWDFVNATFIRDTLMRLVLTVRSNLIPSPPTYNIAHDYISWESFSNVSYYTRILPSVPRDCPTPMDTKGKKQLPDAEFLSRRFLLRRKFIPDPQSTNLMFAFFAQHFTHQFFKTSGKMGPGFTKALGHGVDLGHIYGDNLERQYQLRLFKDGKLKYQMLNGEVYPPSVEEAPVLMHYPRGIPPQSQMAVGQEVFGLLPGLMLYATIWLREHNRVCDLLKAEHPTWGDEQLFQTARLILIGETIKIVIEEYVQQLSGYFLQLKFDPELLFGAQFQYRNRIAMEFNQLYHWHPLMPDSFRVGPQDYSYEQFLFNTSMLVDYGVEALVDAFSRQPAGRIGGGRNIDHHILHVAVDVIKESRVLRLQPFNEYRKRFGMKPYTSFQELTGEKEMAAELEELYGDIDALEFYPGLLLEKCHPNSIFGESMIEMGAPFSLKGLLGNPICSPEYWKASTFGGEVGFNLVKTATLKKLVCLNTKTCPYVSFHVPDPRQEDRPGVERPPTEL
The assay is described as follows: Inhibition of ovine COX1 at 10 uM using arachidonic acid as substrate preincubated for 5 mins followed by substrate addition and measured after 2 mins by ADPH probe-based fluorescence assay relative to control. In outline:
as §1

Assay [3] concerns the target T3, Prostaglandin G/H synthase 2 (Homo sapiens, UniProt P35354).
T3 sequence (P35354 whole entry): T1 sequence (whole entry)
The assay is described as follows: Inhibition of human recombinant COX2 using arachidonic acid as substrate preincubated for 5 mins followed by substrate addition and measured after 2 mins by ADPH probe-based fluorescence assay. An outline of the steps:
as §1

Assay [4] has as its system Mus musculus. The assay is described as follows: Anticonvulsant activity in Swiss albino mouse assessed as protection against subcutaneous pentylenetetrazole-induced seizures at 100 mg/kg, ip administered 4 hrs prior to PTZ challenge and measured after 30 mins. It is filed as functional. An outline of the steps: (§2)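 Male Swiss Albino mice (25–30 g), 6 per group, dosed i.p. with drugs in sterile saline, then challenged with PTZ 85 mg/kg s.c. (CD97), given at 10 ml/kg, 0.5 h or 4 h later. Each animal is observed singly for seizures. Protection is scored as protected/total animals.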

Assay [5] has as its system Mus musculus. The assay is described as follows: Anticonvulsant activity in Swiss albino mouse assessed as protection against subcutaneous pentylenetetrazole-induced seizures at 30 mg/kg, ip administered 4 hrs prior to PTZ challenge and measured after 30 mins. The class given is functional. An outline of the steps:
as §2

Assay [6] relates to Mus musculus. The assay can be described thus: Anticonvulsant activity in Swiss albino mouse assessed as protection against subcutaneous pentylenetetrazole-induced seizures at 300 mg/kg, ip administered 4 hrs prior to PTZ challenge and measured after 30 mins. The class given is functional. In outline:
as §2

Assay [7] deals with Mus musculus. The assay is described as follows: Anticonvulsant activity in Swiss albino mouse assessed as protection against subcutaneous pentylenetetrazole-induced seizures at 30 mg/kg, ip administered 0.5 hrs prior to PTZ challenge and measured after 30 mins. It is filed as functional. An outline of the steps:
as §2

For assay [8], the system named is Mus musculus. The assay is described as follows: Anticonvulsant activity in Swiss albino mouse assessed as protection against subcutaneous pentylenetetrazole-induced seizures at 300 mg/kg, ip administered 0.5 hrs prior to PTZ challenge and measured after 30 mins. It is filed as functional. An outline of the steps: as §2
For assay [9], the system named is Mus musculus. The assay can be described thus: Anticonvulsant activity in Swiss albino mouse assessed as protection against subcutaneous pentylenetetrazole-induced seizures at 100 mg/kg, ip administered 0.5 hrs prior to PTZ challenge and measured after 30 mins. It is filed as functional. In outline: as §2
Assay [10] concerns Mus musculus. The assay is described as follows: Anticonvulsant activity in Swiss albino mouse assessed as protection against subcutaneous pentylenetetrazole-induced seizures at 10 mg/kg, ip administered 0.5 hrs prior to PTZ challenge and measured after 30 mins. The class given is functional. In outline:
as §2

In assay [11] the test system is Mus musculus. The assay can be described thus: Anticonvulsant activity in Swiss albino mouse assessed as protection against subcutaneous pentylenetetrazole-induced seizures at 1 mg/kg, ip administered 4 hrs prior to PTZ challenge and measured after 30 mins. The class given is functional. An outline of the steps:
as §2

For assay [12], the system named is Mus musculus. The assay is described as follows: Anticonvulsant activity in Swiss albino mouse assessed as protection against subcutaneous pentylenetetrazole-induced seizures at 5 mg/kg, ip administered 0.5 hrs prior to PTZ challenge and measured after 30 mins. The class given is functional. An outline of the steps: as §2
Assay [13] concerns Mus musculus. The assay can be described thus: Anticonvulsant activity in Swiss albino mouse assessed as protection against subcutaneous pentylenetetrazole-induced seizures at 1 mg/kg, ip administered 0.5 hrs prior to PTZ challenge and measured after 30 mins. It is filed as functional. In outline: as §2
The test system of the next assay is Rattus norvegicus. The assay is described as follows: Antiepileptic activity in rat model of PTZ-induced epileptiogenesis kindling model assessed as decrease of seizure severity at 5 mg/kg, ip measured up to 28 days. It is filed as functional, organism-based. An outline of the steps:
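Adult male Wistar rats receive PTZ 40 mg/kg i.p. on alternate days for 28 days plus daily i.p. treatment. After each PTZ injection, rats are observed singly for 45 min and scored on the revised Racine scale (stages to 6). Group mean score per week, ±S.D. Statistics are repeated-measures ANOVA with Tukey's test.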

Assay [14] concerns Mus musculus. The assay is described as follows: Anticonvulsant activity in Swiss albino mouse assessed as protection against subcutaneous pentylenetetrazole-induced seizures at 5 mg/kg, ip administered 4 hrs prior to PTZ challenge and measured after 30 mins. The class given is functional. In outline:
as §2

The test system of assay [15] is Mus musculus. The assay is described as follows: Anticonvulsant activity in Swiss albino mouse assessed as protection against subcutaneous pentylenetetrazole-induced seizures at 10 mg/kg, ip administered 4 hrs prior to PTZ challenge and measured after 30 mins. The class given is functional. An outline of the steps:
as §2

Consider `COc1ccc(NC(=S)NNC(=O)Nc2ccc(S(C)(=O)=O)cc2)cc1`, for which, in assay [1], the inhibition is 62%. Moreover, the inhibition result in assay [2] was “inactive”. Besides, the IC50 in assay [3] is 7.15 µM.

Take `CS(=O)(=O)c1ccc(NC(=O)NNC(=S)Nc2ccc(F)cc2)cc1`: the inhibition in assay [1] stood at 54%. In addition, in assay [2], the inhibition entry is “inactive”. For the same compound, the IC50 in assay [3] is 12.5 µM.

For `CCNC(=S)NNC(=O)Nc1ccc(S(C)(=O)=O)cc1`, in assay [1], the inhibition is 32%. Also, the inhibition entry in assay [2] is “inactive”.

Take `CS(=O)(=O)c1ccc(NC(=O)NNC(=S)Nc2cccc(Cl)c2Cl)cc1`: in assay [1], the inhibition came to 46%. Moreover, the inhibition entry in assay [2] was “inactive”.

As to `CS(=O)(=O)c1ccc(NC(=O)NNC(=S)Nc2c(F)cccc2F)cc1`, the inhibition in [1] stood at 62%. In addition, the inhibition result in [2] is “inactive”. Besides, the IC50 in assay [3] was 6.42 µM.

For the compound `CS(=O)(=O)c1ccc(NC(=O)NNC(=S)Nc2ccc(Cl)cc2)cc1`, the inhibition in [1] turned out to be 70%. Moreover, the inhibition entry in [2] is “inactive”. Also, in assay [3], the IC50 stood at 5.32 µM.

Take `CS(=O)(=O)c1ccc(NC(=O)NNC(=S)Nc2ccccc2)cc1`: the inhibition in assay [1] was 50%. The inhibition entry in [2] was “inactive”. For the same compound, the IC50 in assay [3] came to 12.8 µM.

For `Cc1cccc(C)c1NC(=S)NNC(=O)Nc1ccc(S(C)(=O)=O)cc1`, the Activity is reported as 33% in the assay with Mus musculus [4]; 17% in the assay with Mus musculus [5]; 50% in the assay with Mus musculus [6]; 17% in the assay on Mus musculus [7]; 33% in the assay on Mus musculus [8]; 33% in the assay with Mus musculus [9]. Further, the inhibition in [1] amounted to 64%. In addition, the inhibition result in [2] is “inactive”. In [3], the IC50 is 3.14 µM.

Regarding `CCCC(CCC)C(=O)[O-].[Na+]` [VALPROATE SODIUM], the values for the Activity with Mus musculus [6] and in the assay with Mus musculus [8] were 50% and 100%, respectively.

For `CS(=O)(=O)c1ccc(NC(=O)NNC(=S)NCc2ccccc2)cc1`, in assay [1], the inhibition was 21%. Further, the inhibition result in assay [2] was “inactive”.

As to `Cc1ccc(-c2ncc(Cl)cc2-c2ccc(S(C)(=O)=O)cc2)cn1` [ETORICOXIB], the Activity in the assay on Mus musculus [10] stood at 50%; in the assay on Mus musculus [11], 50%; in the assay on Mus musculus [12] it was 67%; in the assay with Mus musculus [13], 50%; in the assay with Mus musculus [14] it was 67%; with Mus musculus [15], 50%. Also, the result with Rattus norvegicus was Active.

For `CS(=O)(=O)c1ccc(NC(=O)NNC(=S)NCCc2ccccc2)cc1`, in assay [1], the inhibition worked out at 22%. In assay [2], the inhibition entry was “inactive”.

One may read the inhibition as the relative decrease from the control value, in per cent. As a reminder, the IC50 is the midpoint of a concentration-inhibition curve.
